≈ marks a conversion by molar mass, not a printed value.

One may read the IC50 as the concentration at which inhibition is half-maximal. As usually defined, the inhibition is the relative decrease from the control value, in per cent. A word on the solubility: it is the dissolved amount per volume that the medium holds. A low value points to little dissolved substance.

For series [1], the target named is Mitogen-activated protein kinase 14 (Homo sapiens, UniProt Q16539). Nature of the series: Inhibition of p38alpha MAPK (unknown origin) using ATF-2 as substrate after 1 hr by ELISA. For orientation: In an ELISA, binding on a coated surface is turned into a signal by an enzyme label.
For series [2], the target named is T1, Glycogen synthase kinase-3 beta (Homo sapiens, UniProt P49841). In words: Competitive inhibition of human recombinant full length GSK3beta using YRRAAVPPSPSLSRHSSPHQ(pS)EDEEE as substrate preincubated with enzyme for 10 mins followed by substrate and 25 uM ATP addition measured after 60 mins by ADP-Glo luminescence assay. The essentials: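 Compounds in serial dilutions were preincubated with kinase for 10 min at rt. Substrate/ATP was then added and the reaction ran 60 min at rt. ADP-Glo reagent 60 min, detection reagent 30 min, then luminescence read (500 ms integration).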
On the technique in general: ADP-Glo first removes unused ATP, then detects ADP through luciferase.

In series [3] the target is Glycogen synthase kinase-3 alpha (Homo sapiens, UniProt P49840). Nature of the series: Inhibition of human recombinant full length GSK3alpha using YRRAAVPPSPSLSRHSSPHQ(pS)EDEEE as substrate preincubated with enzyme for 10 mins followed by substrate and 25 uM ATP addition measured after 60 mins by ADP-Glo luminescence assay. The essentials: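 Recombinant human GSK3α at 0.50 ng/µL, 25 µM ATP, 0.2 µg/µL substrate G50-58, serial compound dilutions. Kinase was preincubated with compound 10 min at rt, then run 60 min at rt after substrate/ATP addition. ADP-Glo reagent 60 min, detection reagent 30 min, luminescence read. Uninhibited-kinase and ATP/substrate-only controls were included.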

Series [4] deals with T1, Glycogen synthase kinase-3 beta. Nature of the series: Competitive inhibition of human recombinant full length GSK3beta using YRRAAVPPSPSLSRHSSPHQ(pS)EDEEE as substrate preincubated with enzyme for 10 mins followed by substrate and 100 uM ATP addition measured after 60 mins by ADP-Glo luminescence assay. The essentials: (§1)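 Recombinant human GSK3β at 0.58 ng/µL with 0.2 µg/µL substrate G50-58; ATP at 25 µM, 100 µM or 500 µM, each as its line states. Compounds in serial dilutions were preincubated with kinase for 10 min at rt. Substrate/ATP was then added and the reaction ran 60 min at rt. ADP-Glo reagent 60 min, detection reagent 30 min, then luminescence read (500 ms integration).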

The target is the same in series [5]. In words: Competitive inhibition of human recombinant full length GSK3beta using YRRAAVPPSPSLSRHSSPHQ(pS)EDEEE as substrate preincubated with enzyme for 10 mins followed by substrate and 500 uM ATP addition measured after 60 mins by ADP-Glo luminescence assay. An outline of the steps: as §1
A short description of series [6]: Metabolic stability in human liver microsomes assessed as parent compound remaining after 10 mins by LC-MS analysis relative to control. To be noted: read-out: Stability. It is filed as ADME, Microsome. In general terms: Liver microsomes are a subcellular fraction often used to study metabolism.
Series [7] is described as follows: Metabolic stability in human liver microsomes assessed as parent compound remaining after 20 mins by LC-MS analysis relative to control. The class given is ADME, Microsome. The following applies: read-out: Stability.
The nature of series [8]: Metabolic stability in human liver microsomes assessed as parent compound remaining after 30 mins by LC-MS analysis relative to control. The class given is ADME, Microsome. The following applies: read-out: Stability.
The nature of series [9]: Metabolic stability in human liver microsomes assessed as parent compound remaining after 60 mins by LC-MS analysis relative to control. It is filed as ADME, Microsome. To be noted: read-out: Stability.
The nature of series [10]: Metabolic stability in human liver microsomes assessed as parent compound remaining after 120 mins by LC-MS analysis relative to control. The following applies: read-out: Stability. The class given is ADME, Microsome.
Series [11] can be described thus: Metabolic stability in human liver microsomes assessed as parent compound remaining after 240 mins by LC-MS analysis relative to control. It is filed as ADME, Microsome. The following applies: read-out: Stability.
Series [12] in a line: Drug metabolism in human liver microsomes assessed as N-(4-(4-(4-Fluorophenyl)-2-(methylsulfinyl)-1H-imidazol-5-yl)pyridin-2-yl)cyclopropanecarboxamide metabolite formation by measuring half life by LC-MS analysis. It is filed as ADME, Microsome. The essentials:
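Incubation with human liver microsomes for up to 4 h. Remaining parent and sulfoxide metabolite formation were followed over time, giving a half-life for the oxidation.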

Series [13] can be described thus: Drug metabolism in RjOrl:Swiss CD-1 mouse at 10 mg/kg, iv administered as single dose measured after 2 hrs by LC-MS relative to control. It is filed as ADME, organism-based. The following applies: in vivo. An outline of the steps: (§2)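 Adult male RjOrl:Swiss CD-1 mice got one intravenous dose of 10 mg/kg. Plasma was sampled at 10, 30 and 120 min. After the last sample the mice were sacrificed and brains dissected. Blood and brain samples were prepared and analysed by LC-MS for parent and sulfoxide metabolite; brain levels reported as ng/g.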

The subject of the next series is Blood. In words: Inhibition of LPS-induced TNFalpha production in human whole blood preincubated with compound for 15 mins followed by LPS addition measured after 2.5 hrs by ELISA. It is filed as functional, tissue-based.
A further series concerns the target CYP1A2 (Homo sapiens, UniProt P05177). Nature of the series: Inhibition of human recombinant CYP1A2 expressed in baculovirus infected insect cells using 3-cyano-7-ethoxycoumarin as substrate at 10 uM in presence of NADPH by fluorimetric analysis relative to control. The class given is ADME. To be noted: probe 3-cyano-7-ethoxycoumarin.
A further series deals with CYP2C9 (Homo sapiens, UniProt P11712). In words: Inhibition of human recombinant CYP2C9 expressed in baculovirus infected insect cells using OOMR as substrate at 10 uM in presence of NADPH by fluorimetric analysis relative to control. It is filed as ADME. To be noted: probe OOMR.
Another series concerns the target Cytochrome P450 2C19 (Homo sapiens, UniProt P33261). In words: Inhibition of human recombinant CYP2C19 expressed in baculovirus infected insect cells using EOMCC as substrate in presence of NADPH by fluorimetric analysis relative to control. It is filed as ADME. To be noted: recombinant enzyme.
Another series concerns the target CYP2D6 (Homo sapiens, UniProt P10635). Nature of the series: Inhibition of human recombinant CYP2D6 expressed in baculovirus infected insect cells using EOMCC as substrate at 10 uM in presence of NADPH by fluorimetric analysis relative to control. It is filed as ADME. To be noted: probe EOMCC.
The next series addresses CYP3A4 (Homo sapiens, UniProt P08684). In words: Inhibition of human recombinant CYP3A4 expressed in baculovirus infected insect cells using BOMR as substrate at 10 uM in presence of NADPH by fluorimetric analysis relative to control. The following applies: probe BOMR. The class given is ADME.
The next series deals with hERG (KCNH2) (Homo sapiens, UniProt Q12809). In words: Inhibition of tracer Red binding to human ERG expressed in membranes at 10 uM after 4 hrs by fluorescence polarization assay relative to control. The following applies: membranes expressing human ERG, probe tracer Red.
The nature of series [14]: Solubility of the compound in PBS buffer at pH 7.8 after 1 hr by HPLC analysis. The class given is physicochemical.
Series [15] is described as follows: Drug metabolism in RjOrl:Swiss CD-1 mouse assessed as ratio of compound to N-(4-(4-(4-Fluorophenyl)-2-(methylsulfinyl)-1H-imidazol-5-yl)pyridin-2-yl)cyclopropanecarboxamide metabolite level at 10 mg/kg, iv administered as single dose measured after 10 mins by LC-MS analysis. It is filed as ADME, organism-based. The following applies: in vivo. An outline of the steps:
as §2

Series [16] can be described thus: Metabolic stability in human liver microsomes assessed as parent compound remaining after 180 mins by LC-MS analysis relative to control. To be noted: read-out: Stability. The class given is ADME, Microsome.

T1 sequence (P49841 whole entry): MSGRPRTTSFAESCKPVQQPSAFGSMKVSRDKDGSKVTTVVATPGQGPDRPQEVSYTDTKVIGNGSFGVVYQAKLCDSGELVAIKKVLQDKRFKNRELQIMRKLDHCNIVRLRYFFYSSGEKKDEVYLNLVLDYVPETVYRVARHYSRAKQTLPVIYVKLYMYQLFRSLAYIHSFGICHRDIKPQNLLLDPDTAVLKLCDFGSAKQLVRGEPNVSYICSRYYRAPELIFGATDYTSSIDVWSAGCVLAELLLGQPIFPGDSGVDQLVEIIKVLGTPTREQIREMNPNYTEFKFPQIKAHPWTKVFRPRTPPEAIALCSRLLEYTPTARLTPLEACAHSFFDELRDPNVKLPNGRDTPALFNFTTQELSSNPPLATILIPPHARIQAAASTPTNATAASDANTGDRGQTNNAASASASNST
Chain of Cytochrome P450 2C19 (P33261 whole entry): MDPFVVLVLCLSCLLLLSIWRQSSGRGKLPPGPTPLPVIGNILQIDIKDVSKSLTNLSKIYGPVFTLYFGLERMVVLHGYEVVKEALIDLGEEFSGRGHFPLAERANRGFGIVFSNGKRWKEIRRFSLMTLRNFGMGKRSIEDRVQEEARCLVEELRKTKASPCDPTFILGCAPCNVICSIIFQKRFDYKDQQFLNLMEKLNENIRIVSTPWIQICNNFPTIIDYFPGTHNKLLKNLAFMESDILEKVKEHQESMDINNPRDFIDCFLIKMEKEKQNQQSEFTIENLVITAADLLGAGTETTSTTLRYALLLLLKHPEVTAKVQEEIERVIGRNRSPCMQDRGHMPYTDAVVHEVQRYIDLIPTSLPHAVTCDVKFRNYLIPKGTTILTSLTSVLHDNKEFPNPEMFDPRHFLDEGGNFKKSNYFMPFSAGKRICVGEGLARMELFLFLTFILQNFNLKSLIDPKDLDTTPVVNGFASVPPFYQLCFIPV
Chain of CYP2C9 (P11712 whole entry): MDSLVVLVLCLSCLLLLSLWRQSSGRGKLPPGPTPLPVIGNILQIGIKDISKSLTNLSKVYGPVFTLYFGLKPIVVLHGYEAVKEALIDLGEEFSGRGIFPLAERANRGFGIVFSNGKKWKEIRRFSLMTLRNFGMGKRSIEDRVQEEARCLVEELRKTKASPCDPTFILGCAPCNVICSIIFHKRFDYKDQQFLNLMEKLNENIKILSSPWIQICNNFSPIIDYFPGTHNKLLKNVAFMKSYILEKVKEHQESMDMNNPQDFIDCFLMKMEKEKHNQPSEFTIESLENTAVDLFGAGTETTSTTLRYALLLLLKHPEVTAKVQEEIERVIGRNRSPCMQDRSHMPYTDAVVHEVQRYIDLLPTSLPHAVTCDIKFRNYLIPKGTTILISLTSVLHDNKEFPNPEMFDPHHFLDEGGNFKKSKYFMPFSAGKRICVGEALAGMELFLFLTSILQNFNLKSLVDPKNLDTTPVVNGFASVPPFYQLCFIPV
Chain of Glycogen synthase kinase-3 alpha (P49840 whole entry): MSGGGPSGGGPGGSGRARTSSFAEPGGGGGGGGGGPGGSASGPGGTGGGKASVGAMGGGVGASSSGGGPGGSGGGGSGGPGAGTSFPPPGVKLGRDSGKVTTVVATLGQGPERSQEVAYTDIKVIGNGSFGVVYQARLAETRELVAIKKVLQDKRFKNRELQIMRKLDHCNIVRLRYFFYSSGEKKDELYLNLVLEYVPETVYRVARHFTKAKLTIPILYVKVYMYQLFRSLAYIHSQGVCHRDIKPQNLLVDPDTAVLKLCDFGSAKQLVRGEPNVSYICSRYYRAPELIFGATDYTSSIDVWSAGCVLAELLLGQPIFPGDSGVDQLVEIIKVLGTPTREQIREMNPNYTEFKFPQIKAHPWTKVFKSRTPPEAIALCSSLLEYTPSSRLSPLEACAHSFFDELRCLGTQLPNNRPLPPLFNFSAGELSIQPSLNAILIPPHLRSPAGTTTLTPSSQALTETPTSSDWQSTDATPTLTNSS
Chain of CYP2D6 (P10635 whole entry): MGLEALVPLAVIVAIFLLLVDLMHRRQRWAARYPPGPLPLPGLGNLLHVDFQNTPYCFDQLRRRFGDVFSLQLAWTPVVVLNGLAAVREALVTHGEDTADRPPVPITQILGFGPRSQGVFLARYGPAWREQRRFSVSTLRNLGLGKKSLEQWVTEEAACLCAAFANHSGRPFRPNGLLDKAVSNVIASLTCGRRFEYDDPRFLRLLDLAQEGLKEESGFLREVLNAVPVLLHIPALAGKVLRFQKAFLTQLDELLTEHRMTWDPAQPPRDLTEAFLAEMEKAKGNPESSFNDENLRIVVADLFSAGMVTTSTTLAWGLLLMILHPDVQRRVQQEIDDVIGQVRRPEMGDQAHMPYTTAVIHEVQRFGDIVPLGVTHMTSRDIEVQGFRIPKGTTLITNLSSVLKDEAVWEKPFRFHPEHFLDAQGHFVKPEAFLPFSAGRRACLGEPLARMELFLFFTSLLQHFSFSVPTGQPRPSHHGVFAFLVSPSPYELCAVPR
Chain of CYP1A2 (P05177 whole entry): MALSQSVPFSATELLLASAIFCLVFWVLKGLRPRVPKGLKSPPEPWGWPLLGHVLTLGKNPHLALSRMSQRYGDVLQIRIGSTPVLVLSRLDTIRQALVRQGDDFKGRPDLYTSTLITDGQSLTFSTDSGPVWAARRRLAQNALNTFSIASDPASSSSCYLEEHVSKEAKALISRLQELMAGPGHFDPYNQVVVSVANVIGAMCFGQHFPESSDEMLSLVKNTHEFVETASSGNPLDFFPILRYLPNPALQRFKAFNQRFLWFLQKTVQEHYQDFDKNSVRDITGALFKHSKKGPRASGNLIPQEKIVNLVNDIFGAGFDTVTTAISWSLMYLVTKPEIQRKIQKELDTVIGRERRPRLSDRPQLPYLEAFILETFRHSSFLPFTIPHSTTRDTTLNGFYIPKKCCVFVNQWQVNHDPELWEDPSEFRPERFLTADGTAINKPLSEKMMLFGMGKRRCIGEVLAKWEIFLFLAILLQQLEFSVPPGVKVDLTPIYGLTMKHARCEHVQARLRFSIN
Chain of CYP3A4 (P08684 whole entry): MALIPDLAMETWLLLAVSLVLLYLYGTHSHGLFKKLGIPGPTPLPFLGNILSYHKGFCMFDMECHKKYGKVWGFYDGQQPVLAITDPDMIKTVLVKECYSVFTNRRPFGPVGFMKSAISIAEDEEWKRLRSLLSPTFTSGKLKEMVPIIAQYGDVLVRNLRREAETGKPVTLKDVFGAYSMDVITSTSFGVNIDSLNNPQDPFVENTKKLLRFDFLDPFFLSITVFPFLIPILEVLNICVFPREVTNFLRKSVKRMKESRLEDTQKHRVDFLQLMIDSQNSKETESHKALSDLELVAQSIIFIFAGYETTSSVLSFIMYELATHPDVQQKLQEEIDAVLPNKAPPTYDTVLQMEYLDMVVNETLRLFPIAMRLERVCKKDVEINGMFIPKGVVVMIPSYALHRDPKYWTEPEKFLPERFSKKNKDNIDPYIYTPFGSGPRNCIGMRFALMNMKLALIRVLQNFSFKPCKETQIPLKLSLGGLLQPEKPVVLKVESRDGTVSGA
Chain of hERG (KCNH2) (Q12809 whole entry): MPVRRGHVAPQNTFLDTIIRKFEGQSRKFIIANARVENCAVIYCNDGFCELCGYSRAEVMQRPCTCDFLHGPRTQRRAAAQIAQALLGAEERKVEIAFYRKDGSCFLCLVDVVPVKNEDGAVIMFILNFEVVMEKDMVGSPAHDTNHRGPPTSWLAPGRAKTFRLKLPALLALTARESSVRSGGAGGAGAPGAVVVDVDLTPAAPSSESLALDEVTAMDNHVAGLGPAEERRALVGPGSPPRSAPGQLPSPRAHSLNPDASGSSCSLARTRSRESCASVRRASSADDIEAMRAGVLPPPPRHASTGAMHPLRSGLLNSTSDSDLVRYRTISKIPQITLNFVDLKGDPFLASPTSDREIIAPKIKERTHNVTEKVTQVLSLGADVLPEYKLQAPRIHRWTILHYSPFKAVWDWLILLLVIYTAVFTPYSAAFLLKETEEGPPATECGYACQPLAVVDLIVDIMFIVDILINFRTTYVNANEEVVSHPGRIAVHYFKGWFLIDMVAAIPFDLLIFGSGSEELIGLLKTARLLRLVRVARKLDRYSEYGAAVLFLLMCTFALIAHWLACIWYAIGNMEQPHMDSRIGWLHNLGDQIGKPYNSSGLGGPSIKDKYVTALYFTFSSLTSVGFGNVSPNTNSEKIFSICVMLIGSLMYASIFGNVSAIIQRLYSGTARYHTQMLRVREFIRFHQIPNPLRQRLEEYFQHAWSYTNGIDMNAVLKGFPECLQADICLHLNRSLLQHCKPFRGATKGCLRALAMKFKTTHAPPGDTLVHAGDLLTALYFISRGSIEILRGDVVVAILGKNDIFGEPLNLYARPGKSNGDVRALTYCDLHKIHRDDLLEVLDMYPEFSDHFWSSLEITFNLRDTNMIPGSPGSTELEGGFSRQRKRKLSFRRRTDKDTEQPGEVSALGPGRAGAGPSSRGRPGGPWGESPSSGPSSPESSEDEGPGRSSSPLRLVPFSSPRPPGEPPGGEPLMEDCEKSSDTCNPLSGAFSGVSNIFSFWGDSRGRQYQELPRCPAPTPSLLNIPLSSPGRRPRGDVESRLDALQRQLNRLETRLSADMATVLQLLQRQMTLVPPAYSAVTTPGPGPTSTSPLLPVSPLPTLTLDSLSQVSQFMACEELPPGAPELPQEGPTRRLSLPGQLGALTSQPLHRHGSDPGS
Chain of Mitogen-activated protein kinase 14 (Q16539 whole entry): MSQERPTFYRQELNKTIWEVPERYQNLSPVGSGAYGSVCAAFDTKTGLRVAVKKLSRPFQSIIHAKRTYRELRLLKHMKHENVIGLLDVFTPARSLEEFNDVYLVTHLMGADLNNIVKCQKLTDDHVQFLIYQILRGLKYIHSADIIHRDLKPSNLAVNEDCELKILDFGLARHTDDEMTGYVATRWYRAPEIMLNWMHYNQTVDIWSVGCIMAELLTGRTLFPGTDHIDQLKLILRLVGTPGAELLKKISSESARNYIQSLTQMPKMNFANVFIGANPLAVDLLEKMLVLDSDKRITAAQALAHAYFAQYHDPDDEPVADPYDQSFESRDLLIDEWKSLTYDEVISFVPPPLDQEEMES

Consider `CSc1nc(-c2ccc(F)cc2)c(-c2ccnc(NC(=O)C3CC3)c2)[nH]1`, for which the IC50 is 0.024 µM in [1]; 0.0185 to 0.04 µM in series [2]; 0.3 µM in series [3]; 0.174 µM in series [4]; 0.423 µM in [5]; 0.541 µM with Blood. The remaining at 10 min in series [6] came out at 98.8%. The remaining at 20 min in [7] stood at 97.9%. Further, in series [8], the remaining at 0.5 h stood at 89.6%. The remaining at 1 h in series [9] came out at 81.8%. Moreover, the remaining at 2 h in series [10] came to 65.9%. Also, the remaining at 4 h in series [11] is 44%. In addition, the t1/2 in series [12] stood at 3.17 h. The Drug metabolism entry in series [13] is “Metabolite_Detected”. Besides, the inhibition at 10 µM at CYP1A2 is 88.4%; at CYP2C9 it was 77.7%; on CYP2D6 it was 14.6%; on CYP3A4, 75.6%. For the same compound, at Cytochrome P450 2C19, the “inhibition (INH)” value was 56.1%. This compound also registered an inhibition at 4 h, 10 µM on hERG (KCNH2) of 30.1%. The compound further had a solubility at 1 h in [14] of 0.051 mg/mL (≈ 138 µM). Also, the Ratio in [15] is listed as 0.5. The remaining at 3 h in [16] came to 52.1%.

Values taken from ChEMBL document CHEMBL4393708, “Pyridinylimidazoles as dual glycogen synthase kinase 3β/p38α mitogen-activated protein kinase inhibitors” (Eur J Med Chem, 2019).
